Measured values: paper PMC11544174 (Acta Pharmaceutica Sinica. B, 2024)

How the values were obtained:
cytotoxicity = assay type: cell-based; details: human, HEp-2 cells
Method in brief: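 HEp-2 cells were grown in DMEM with 10% FBS. Test compounds were held as 50 mmol/L DMSO stocks at −20 °C and diluted into culture medium to final concentrations. Ribavirin served as positive control.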

[1] = test system: respiratory syncytial virus (RSV); assay: cytopathic effect; assay type: cell-based, strain A2; details: human respiratory syncytial virus, HEp-2, read-out: IC50 ± SD (50% inhibition concentration), anti-RSV activity
Method in brief: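 Host cells were HEp-2 in DMEM with 10% FBS. RSV A2 stock was propagated in HEp-2 and titred by plaque assay. Test compounds were held as 50 mmol/L DMSO stocks at −20 °C and diluted into medium to final concentrations. Ribavirin served as positive control.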

IC50 [1]: 15 ± 1 µM
SMILES: NC(=O)c1ncn([C@@H]2O[C@H](CO)[C@@H](O)[C@H]2O)n1 [Ribavirin]
CC50 (cytotoxicity): > 50 µM
